One data set has as its system HCT-116 cells. In words: MTT anticancer assay on colorectal cancer cell line HCT-116. The data set is classed as cell-based, human. The note with it: for SI (selectivity index): HCT-116 cells over normal colonocytes; for IC50: Homo sapiens, HCT-116, 72 h, read-out: IC50 HCT-116, MTT, 72 h, mean ± SEM. An outline of the steps: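 MTT viability assay on human colorectal carcinoma HCT-116 cells exposed to test compounds. Data are mean ± SEM of three measurements. Differences between treatments were tested by one-way ANOVA with Tukey's test, with significance at p < 0.05.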

The subject of a further data set is normal colonocyte. Put plainly: MTT cytotoxicity on normal colonic epithelial cells. The data set is classed as cell-based, rat. The note with it: concentration at 100% cell viability (safe dose), 72 h, mean ± SEM. In outline: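 Normal colonic epithelial cells were isolated by the Follmann & Birkner method, with modifications. Cytotoxicity of test compounds on these colonocytes was measured by MTT assay to define safe concentrations. Data are mean ± SEM of three measurements. Differences were tested by one-way ANOVA with Tukey's test, with significance at p < 0.05.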

A further data set concerns HCT-116 cell line. The note with it: read-out: IC50 cytotoxicity HCT-116 cell line; cited from earlier work.

Turning to `O=c1c(Cc2ccccc2)nc2ccccc2n1Cc1cn(-c2ccc(I)cc2)nn1` [Compound 15], in the data set on HCT-116 cells, the “SI (selectivity index)” value was found to be 3.244 and the 50% inhibitory concentration (IC50) worked out at 135 ± 9 nM. The EC100 normal colonocyte with normal colonocyte was 0.103 ± 0.008 µM.

For `O=c1c(Cc2ccccc2)nc2ccccc2n1Cc1cn(-c2ccc(O)cc2)nn1` [Compound 16], in the data set with HCT-116 cells, the “SI (selectivity index)” value was 5.000 and the IC50 came out at 222 nM. This compound also showed an EC100 normal colonocyte in the data set on normal colonocyte of 0.556 ± 0.031 µM.

With `O=C(O)CNC(=O)c1ccc(-n2cc(Cn3c(=O)c(Cc4ccccc4)nc4ccccc43)nn2)cc1` [Compound 17], in the data set with HCT-116 cells, the “SI (selectivity index)” value is reported as 3.263 and the IC50 was 114 ± 1 nM. The same compound gave an EC100 normal colonocyte with normal colonocyte of 0.169 ± 0.036 µM.

`CC(=O)c1ccc(-n2cc(Cn3c(=O)c(Cc4ccccc4)nc4ccccc43)nn2)cc1` [Compound 18]: in the data set on HCT-116 cells, the “SI (selectivity index)” value is recorded as 10.633 and the IC50 was 218 nM. Moreover, in the data set with normal colonocyte, the EC100 normal colonocyte is 0.212 ± 0.010 µM.

In the case of `CC(=O)NS(=O)(=O)c1ccc(-n2cc(Cn3c(=O)c(Cc4ccccc4)nc4ccccc43)nn2)cc1` [Compound 19], in the data set on HCT-116 cells (HCT-116 IC50, compared to 20), the “fold lower anticancer activity than compound 20” value worked out at 4.6 fold. In the data set on HCT-116 cells, the “SI (selectivity index)” value was determined as 1.211 and the half-inhibitory concentration (IC50) is 331 ± 4 nM. This compound also displayed an EC100 normal colonocyte in the data set on normal colonocyte of 0.150 ± 0.015 µM.

Turning to `COc1cccc2c1C(=O)c1c(O)c3c(c(O)c1C2=O)C[C@@](O)(C(=O)CO)C[C@@H]3O[C@H]1C[C@H](N)[C@H](O)[C@H](C)O1` [DOX, doxorubicin, reference compound], in the data set on HCT-116 cells, the “SI (selectivity index)” value stood at 0.357 and the IC50 is 761 ± 50 nM. Further, the IC50 with HCT-116 cell line was 9630 nM. Besides, the EC100 normal colonocyte in the data set on normal colonocyte came to 0.074 ± 0.008 µM.

As to `CNC(=O)c1cc(Oc2ccc(NC(=O)Nc3ccc(Cl)c(C(F)(F)F)c3)cc2)ccn1` [sorafenib], in the data set with HCT-116 cell line, the IC50 is 9400 nM.

Values taken from publication PMC11170630 (ACS Omega, 2024).
